The source made the active and inactive calls. The rule behind the calls is not given here.
Assays:
[1] = target: T1, Receptor-type tyrosine-protein kinase FLT3 (Homo sapiens, UniProt P36888); assay: Inhibition of recombinant Flt3 using poly(Glu,Tyr) as substrate after 2 hrs by luminescence assay
T1 sequence (P36888 whole entry): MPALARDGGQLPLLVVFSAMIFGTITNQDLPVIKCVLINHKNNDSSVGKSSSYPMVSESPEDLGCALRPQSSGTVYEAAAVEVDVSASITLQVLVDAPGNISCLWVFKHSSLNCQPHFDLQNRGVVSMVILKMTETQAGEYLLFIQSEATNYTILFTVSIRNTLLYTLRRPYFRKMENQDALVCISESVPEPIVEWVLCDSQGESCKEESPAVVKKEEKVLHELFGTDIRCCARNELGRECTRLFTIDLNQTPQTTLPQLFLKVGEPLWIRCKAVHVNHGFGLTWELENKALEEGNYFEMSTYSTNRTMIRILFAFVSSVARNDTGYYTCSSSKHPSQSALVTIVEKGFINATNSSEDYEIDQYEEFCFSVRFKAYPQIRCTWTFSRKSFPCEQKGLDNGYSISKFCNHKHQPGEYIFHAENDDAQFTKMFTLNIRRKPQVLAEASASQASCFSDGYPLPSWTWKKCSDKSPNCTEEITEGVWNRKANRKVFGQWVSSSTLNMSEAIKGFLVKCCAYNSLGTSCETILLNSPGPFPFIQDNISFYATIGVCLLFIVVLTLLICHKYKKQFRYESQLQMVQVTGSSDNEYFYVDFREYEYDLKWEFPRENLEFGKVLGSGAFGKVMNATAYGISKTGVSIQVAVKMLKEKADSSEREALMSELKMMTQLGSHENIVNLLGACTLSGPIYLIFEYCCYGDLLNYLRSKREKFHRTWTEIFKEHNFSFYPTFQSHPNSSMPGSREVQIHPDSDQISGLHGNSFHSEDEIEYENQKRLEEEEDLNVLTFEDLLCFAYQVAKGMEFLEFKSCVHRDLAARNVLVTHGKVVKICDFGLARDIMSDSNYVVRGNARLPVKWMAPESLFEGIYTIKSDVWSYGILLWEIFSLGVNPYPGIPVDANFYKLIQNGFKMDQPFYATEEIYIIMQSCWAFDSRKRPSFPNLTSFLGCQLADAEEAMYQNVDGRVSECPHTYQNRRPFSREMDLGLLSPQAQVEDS

Ramos = assay: Antitumor activity against human Ramos cells xenografted in BALB/c nude mouse assessed as tumor growth inhibition at 75 mg/kg, po qd on a 2 days on and 5 days off schedule for 15 days; format: functional; conditions: read-out: GI
HCT-116 [2] = assay: Antitumor activity against human HCT116 cells xenografted in po dosed BALB/c nude mouse assessed as tumor growth inhibition; format: functional, organism-based
Summary of the method: (§1)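 Female BALB/c nude mice implanted sc with 5 × 10^6 HCT-116 cells; treatment began day 8 after inoculation when tumors were 75–144 mm3 (group mean 105 mm3), 9–10 mice/group. Oral gavage at 50 or 75 mg/kg, Mon/Wed/Fri, in 0.5% methylcellulose/0.1% Tween 80, to day 15. Volume (w2l)/2 measured twice weekly. %TGI from day-15 median volumes vs vehicle.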

[3] = target: Cyclin-dependent kinase 2 (Homo sapiens) (UniProt P24941); assay: Inhibition of CDK2 in human HCT116 cells assessed as Rb phosphorylation at 200 nM after 24 hrs by Western blot analysis; format: cell-based; conditions: HCT-116
Summary of the method: (§2)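 HCT-116 cells (2 × 10^5 in McCoy's medium with 2 mM L-glutamine and 10% FBS) seeded 16−24 h before dosing. Each dish exposed to one compound concentration or DMSO for 24 h. Lysis in modified RIPA buffer; protein by Bradford. 30 μg lysate run on 10% SDS−PAGE, blotted to PVDF, probed for phospho-Rb and β-actin. ECL detection.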

HCT-116 [4] = assay: Antitumor activity against human HCT116 cells xenografted in BALB/c nude mouse assessed as tumor growth inhibition at 50 mg/kg, po qd administered thrice in a week for 15 days; format: functional, organism-based; set-up: dose 50 mg/kg; summary of the method: as §1
[5] = Oral bioavailability in BALB/c mouse at 75 mg/kg by LC-MS/MS analysis; format: ADME, organism-based; conditions: in vivo
Summary of the method: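 Male BALB/c mice (~10−12 weeks, 17−22 g) gavaged with 75 mg/kg as a suspension in 0.5% methylcellulose/0.1% Tween 80. Serial blood by cardiac puncture over 0−24 h into K3EDTA, plasma stored at −70 °C, LC−MS/MS; parameters by noncompartmental analysis.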

[6] = Terminal half life in BALB/c mouse at 75 mg/kg, po by LC-MS/MS analysis; format: ADME, organism-based; set-up: dose 75 mg/kg, route oral; conditions: in vivo, read-out: beta t1/2 (converted)
Summary of the method: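 Male BALB/c mice, ~10−12 weeks, 17−22 g. Given 75 mg/kg by oral gavage as a suspension in 0.5% methylcellulose/0.1% Tween 80. Serial blood taken by cardiac puncture over 0−24 h into K3EDTA; plasma stored at −70 °C. Analysis by LC−MS/MS, parameters by noncompartmental methods.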

[7] = Terminal half life in BALB/c mouse at 5 mg/kg, iv by LC-MS/MS analysis; format: ADME, organism-based; set-up: dose 5 mg/kg, route intravenous; conditions: in vivo, read-out: beta t1/2 (converted)
[8] = Volume of distribution at steady state in BALB/c mouse at 5 mg/kg, iv by LC-MS/MS analysis; format: ADME, organism-based; set-up: dose 5 mg/kg, route intravenous; conditions: in vivo, read-out: Vdss
[9] = Clearance in BALB/c mouse at 5 mg/kg, iv by LC-MS/MS analysis; format: ADME, organism-based; set-up: dose 5 mg/kg, route intravenous; conditions: in vivo
[10] = Plasma protein binding in dog at 1000 ng/ml after 4 hrs by equilibrium dialysis method; format: ADME, cell-free, Canis lupus familiaris; conditions: read-out: PPB
Summary of the method: (§3)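 Equilibrium dialysis of plasma (mouse, dog, human) spiked to 1000 ng/mL against PBS, 4 h at 37 °C. Buffer side extracted in triplicate with MTBE, dried, reconstituted in methanol/water 60:40, measured by LC−MS/MS.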

[11] = Plasma protein binding in human at 1000 ng/ml after 4 hrs by equilibrium dialysis method; format: ADME, cell-free; conditions: read-out: PPB; summary of the method: as §3
[12] = Half life in rat liver microsomes at 5 uM by LC-MS/MS analysis; format: ADME, Microsome
Summary of the method: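 5 μM with mouse, rat, dog or human liver microsomes (~0.87 mg/mL), 50 mM potassium phosphate pH 7.4, NADPH regeneration system, 37 °C.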

[13] = Apparent permeability of the compound from apical to basolateral side in human Caco2 cells at 5 uM after 21 to 28 days by LC/MS analysis; format: ADME, cell-based; conditions: Caco-2
Summary of the method: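 5 μM in HBSS (DMSO <1%) dosed apical or basolateral on 21−28-day confluent Caco-2 monolayers, both sides pH 7.4. Sampled at 2 h, quantified by LC/MS with four-point calibration. Monolayer integrity checked by pre-experiment TEER (450−650 Ωcm2) and Lucifer yellow; efflux ratio = Papp B→A / Papp A→B.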

[14] = target: Cyclin-dependent kinase 2 (Homo sapiens) (UniProt P24941); assay: Inhibition of CDK2 in human HCT116 cells assessed as Rb phosphorylation at 40 nM after 24 hrs by Western blot analysis; format: cell-based; conditions: HCT-116; summary of the method: as §2
COLO 205 = assay: Antiproliferative activity against human COLO205 cells after 48 hrs; format: functional, cell-based; conditions: COLO 205, 48 h
HCT-116 [15] = assay: Antiproliferative activity against human HCT116 cells after 48 hrs; format: functional, cell-based; conditions: HCT-116, 48 h
[16] = Oral bioavailability in Wistar rat at 10 mg/kg by LC-MS/MS analysis; conditions: in vivo

Structure (SMILES): CN1C/C=C/CCOc2cccc(c2)-c2ccnc(n2)Nc2cccc(c2)C1 [ZOTIRACICLIB]
- IC50 [1]: 56 nM
- inhibition in vivo at 75 mg/kg (Ramos): 42%
- growth inhibition (GI) (HCT-116 [2]): Dose-dependent effect
- inhibition [3]: Active
- growth inhibition (GI) (HCT-116 [4]): Active
- bioavailability [5]: 24%
- half-life [6]: 6.1 h
- half-life [7]: 4.6 h
- Vd [8]: 23 L/kg
- clearance [9]: 110 mL/min/kg
- fraction unbound at 4 h, 1000 ng/ml [10]: 0.001
- fraction unbound at 4 h, 1000 ng/ml [11]: 0.001
- half-life at 5 µM [12]: 0.183 h
- Papp A→B at 5 µM [13]: 28 ×10⁻⁶ cm/s
- inhibition [14]: Active
- IC50 (COLO 205): 72 nM
- IC50 (HCT-116 [15]): 79 nM
- bioavailability [16]: 4%
